The source made the active and inactive calls. The rule behind the calls is not given here. Non-standard residues stand in square brackets, D forms with d. Residues, ends and D or L forms follow the SMILES beside them. Arg(Me) = CNC(=N)NCCC[C@H](N)C(=O)O; d4Pal = N[C@H](Cc1ccncc1)C(=O)O; azaGly = NNC(=O)O
Legend:
KiSS-1 receptor [1] = biological target: KiSS-1 receptor (Rattus norvegicus, UniProt Q924U1); assay: Binding affinity to rat KISS1R
[2] = Metabolic stability in mouse serum assessed as compound remaining at 0.1 mM after 1 hr by HPLC analysis; assay type: ADME; settings: read-out: Stability
Procedure, shortened: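 Pooled mouse serum (45 µL) spiked with 5 µL of 1 mM aqueous peptide, giving 0.1 mM initial, and incubated at 37 °C. Aliquots taken at time 0 and after 1 h, quenched by boiling 3 min. Peptide quantified by HPLC peak area. Percent remaining relative to time 0; three independent experiments.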

KiSS-1 receptor [3] = biological target: T1, KiSS-1 receptor (Homo sapiens, UniProt Q969F8); assay: Agonist activity at recombinant human KISS1R expressed in CHO cells assessed as intracellular calcium mobilization incubated for 30 mins at 37 degC and 30 mins at room temperature by Fluo-4 NW staining-based FLIPR assay relative to Metastin (45 to 54); assay type: functional, cell-based
Procedure, shortened: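 CHO cells stably expressing human KISS1R seeded at 15,000 cells/well, cultured 24 h, then loaded with Fluo-4 Direct in HBSS with 4 mM probenecid and 0.1% BSA (30 min 37 °C, 30 min room temperature). Compounds from 10 µM DMSO stocks diluted in sample buffer and added. Fluorescence read for 2 min at 2 s intervals. Peak counts give agonist activity. EC50 expressed as ratio to metastin(45-54).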

Rattus norvegicus [4] = assay: Induction of ovulation in immature Wistar rats assessed as increase in number of oocytes at 30 to 100 nmol/kg administered dorsally by stereomicroscopy; assay type: functional, organism-based
Procedure, shortened: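 23-day-old female Wistar rats primed subcutaneously with eCG 10 IU/animal. Two days later, saline-dissolved agents injected dorsally at 30 or 100 nmol/kg (5 rats/group; saline control 6; hCG 10 IU positive control). Animals killed 24–25 h later. Oöcytes retrieved from oviducal ampulla under stereomicroscopy, or by flushing oviduct and uterus with saline, and counted.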

[5] = Plasma concentration in Copenhagen rat at 2 nmol/h, sc measured after 6 days by radioimmunoassay; assay type: ADME, organism-based
Rattus norvegicus [6] = assay: Suppression of testosterone in plasma of rat at 1 nmol/h, sc measured after 13 days by radioimmunoassay; assay type: functional, organism-based
Procedure, shortened: (§1)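 Male rats given peptide continuously at 1 nmol/h. Plasma testosterone measured after 6 and 13 days; detection limit 0.04 ng/mL.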

Rattus norvegicus [7] = assay: Suppression of testosterone in plasma of rat at 1 nmol/h, sc measured after 6 days by radioimmunoassay; assay type: functional, organism-based; procedure, shortened: as §1
Rattus norvegicus [8] = assay: Suppression of testosterone in plasma of Copenhagen rat at 2 nmol/h, sc measured after 6 days by radioimmunoassay; assay type: functional, organism-based
Procedure, shortened: (§2)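 9-week-old male CD(SD)IGS or Copenhagen rats (5/group) given peptide in distilled water by subcutaneous dorsal ALZET osmotic pump (2 mM, 0.001 mL/h) for 6 days; water-pump controls. Plasma (aprotinin/EDTA) testosterone measured by RIA on 0.05 mL. Values below detection limit (0.04 ng/mL) set to 0.04; results expressed as percent of control.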

KiSS-1 receptor [9] = biological target: T1, KiSS-1 receptor; assay: Binding affinity to human KISS1R expressed in CHO cell membranes
Rattus norvegicus [10] = assay: Suppression of testosterone in plasma of Sprague-Dawley rat at 2 nmol/h, sc measured after 6 days by radioimmunoassay; assay type: functional; procedure, shortened: as §2
[11] = Bioavailability in Sprague-Dawley rat at 1 mg/kg, sc; assay type: ADME, organism-based; settings: in vivo

T1 sequence (Q969F8 whole entry): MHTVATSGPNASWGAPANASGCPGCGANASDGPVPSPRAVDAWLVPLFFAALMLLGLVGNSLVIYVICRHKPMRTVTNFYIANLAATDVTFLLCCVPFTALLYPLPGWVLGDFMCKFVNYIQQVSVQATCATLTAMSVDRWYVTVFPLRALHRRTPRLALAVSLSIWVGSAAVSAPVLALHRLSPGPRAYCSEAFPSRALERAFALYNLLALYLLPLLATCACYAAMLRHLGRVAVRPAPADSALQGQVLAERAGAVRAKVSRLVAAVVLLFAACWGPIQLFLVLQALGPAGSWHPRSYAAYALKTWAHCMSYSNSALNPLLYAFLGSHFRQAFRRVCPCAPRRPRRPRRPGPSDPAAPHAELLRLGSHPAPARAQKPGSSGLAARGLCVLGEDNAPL
Chain of KiSS-1 receptor (Rattus norvegicus, UniProt Q924U1) (Q924U1 whole entry): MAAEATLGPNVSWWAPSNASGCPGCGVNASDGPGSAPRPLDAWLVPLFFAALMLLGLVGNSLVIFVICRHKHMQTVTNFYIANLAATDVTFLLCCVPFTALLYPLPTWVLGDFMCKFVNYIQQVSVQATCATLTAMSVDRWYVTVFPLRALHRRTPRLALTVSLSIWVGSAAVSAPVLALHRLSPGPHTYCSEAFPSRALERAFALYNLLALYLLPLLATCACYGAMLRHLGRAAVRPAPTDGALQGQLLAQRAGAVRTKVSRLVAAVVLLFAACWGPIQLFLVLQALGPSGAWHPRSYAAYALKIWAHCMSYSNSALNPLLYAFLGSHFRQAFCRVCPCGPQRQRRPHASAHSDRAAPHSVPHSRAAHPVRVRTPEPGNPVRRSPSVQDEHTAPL

- Ki (KiSS-1 receptor [1]): 0.1 nM
- remaining at 1 h, 100 µM [2]: 54.9%
- fold change (FC) (KiSS-1 receptor [3]): 4.8
- concentration at 144 h [5]: 0.95 nM
- Ki (KiSS-1 receptor [9]): 0.089 nM
- bioavailability [11]: 40.4%
SMILES: CNC(=N)NCCC[C@H](NC(=O)[C@H](CC(C)C)NC(=O)NNC(=O)[C@H](Cc1ccccc1)NC(=O)[C@H](CO)NC(=O)[C@H](CC(N)=O)NC(=O)[C@@H](Cc1ccncc1)NC(=O)[C@H](N)Cc1ccc(O)cc1)C(=O)N[C@@H](Cc1ccccc1)C(N)=O [KISS1-305] (H-[dY][d4Pal]NSF[azaGly]L[Arg(Me)]F-NH2)
- Activity (Rattus norvegicus [4]): Active
- Activity (Rattus norvegicus [6]): Active
- Activity (Rattus norvegicus [7]): Active
- Activity (Rattus norvegicus [8]): Active
- Activity (Rattus norvegicus [10]): 0.04 ng/mL
